According to ChEMBL document CHEMBL4732197, “Identification of novel potent HIV-1 inhibitors by exploiting the tolerant regions of the NNRTIs binding pocket” (Eur J Med Chem, 2021):
In brackets after ≈: the same amount, converted by molar mass.

Columns and labels:
[1] = tested on: Human immunodeficiency virus 1; test: Antiviral activity against HIV-1 3B infected in human MT4 cells assessed as reduction in virus-induced cytopathic effect incubated for 5 days by MTT assay; format: functional, organism-based; conditions: Human immunodeficiency virus 1, 3B, MT4, 120 h
Summary of the method: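 MT-4 cells resuspended at 6 × 10^5 cells/mL were infected with HIV-1 stock at 100–300 CCID50. Compounds were tested in serial 5-fold dilutions in triplicate wells. Viability was read by MTT after 5 days at 540 and 690 nm, using the median of three wells.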

[2] = Cytotoxicity against human MT4 cells assessed as reduction in cell viability incubated for 5 days by MTT assay; format: cell-based; conditions: time 5 day
Summary of the method: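 Mock-infected MT-4 cells at 6 × 10^5 cells/mL were given serial 5-fold compound dilutions in triplicate wells alongside the infected series. After 5 days viability was read by MTT at 540 and 690 nm, using the median of three wells.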

[3] = Selectivity index, ratio of CC50 for human MT4 cells to EC50 for antiviral activity against HIV IIIB; format: toxicity; conditions: read-out: Ratio CC50/EC50
Summary of the method: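 SI is computed as CC50/EC50. […] Both used serial 5-fold dilutions in triplicate and were read by MTT after 5 days, taking the median absorbance of three wells.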

[4] = Inhibition of reverse transcriptase RES056 mutant in HIV-1 infected in human MT4 cells assessed as reduction in virus-induced cytopathic effect incubated for 5 days by MTT assay; format: cell-based; conditions: Human immunodeficiency virus 1, MT4, 120 h
Summary of the method: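 MT-4 cells were spun down, resuspended at 6 × 10^5 cells/mL and infected with 100–300 CCID50 of mutant HIV-1 (RES056 = K103N + Y181C). Serial 5-fold compound dilutions were tested in triplicate wells alongside mock-infected wells. After 5 days, viability was read by MTT at 540 and 690 nm using the median of three wells.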

[5] = target: Human immunodeficiency virus type 1 reverse transcriptase (Human immunodeficiency virus 1, UniProt Q72547); test: Inhibition of HIV-1 reverse transcriptase assessed as inhibition of biotin-dUTP incorporation into wild type RT measured after 1 hr by ELISA
[6] = tested on: reverse transcriptase Y181C mutant (HIV-1); test: Inhibition of reverse transcriptase Y181C mutant in HIV-1 infected in human MT4 cells assessed as reduction in virus-induced cytopathic effect incubated for 5 days by MTT assay; conditions: Human immunodeficiency virus 1, MT4, 120 h
[7] = Solubility in water at pH 7 at 0.1 to 10 mg
[8] = physchem; conditions: water, pH 2
[9] = physchem; conditions: water, pH 7.4

Row | Structure (SMILES) | EC50 [1] | CC50 at 120 h [2] | selectivity ratio [3] | EC50 [4] | IC50 [5] | EC50 [6] | solubility [7] | solubility [8] | solubility [9]
1 | Cc1cc(/C=C/C#N)cc(C)c1Oc1nc(Nc2ccc(N3CCN(S(N)(=O)=O)CC3)cc2)nc2sccc12 | 0.028 µM | > 223 µM | > 7790 | 196 µM | 0.713 µM | 1.36 µM |  |  | 
2 | Cc1cc(/C=C/C#N)cc(C)c1Oc1nc(Nc2ccc(N3CCN(S(N)(=O)=O)CC3)cc2)nc2ccsc12 | 0.027 µM | > 223 µM | > 8310 | > 223 µM | 0.214 µM | 2.25 µM |  |  | 
3 | Cc1cc(/C=C/C#N)cc(C)c1Oc1nc(Nc2ccc(CN3CCNCC3)cc2)nc2ccsc12 | 0.216 µM | 3.97 µM | 18 |  | 0.707 µM |  |  |  | 
4 | Cc1cc(/C=C/C#N)cc(C)c1Oc1nc(Nc2ccc(N3CCCC(N)C3)cc2)nc2sccc12 (stereo not given) | 0.461 µM | 4.61 µM | 10 |  | 0.956 µM |  |  |  | 
5 | Cc1cc(/C=C/C#N)cc(C)c1Oc1nc(Nc2ccc(CN3CCN(S(C)(=O)=O)CC3)cc2)nc2sccc12 | 0.036 µM | 131 µM | 3560 | 18.8 µM | 0.103 µM | 1.27 µM |  |  | 
6 | O=C1Nc2ccc(Cl)cc2[C@@](C#CC2CC2)(C(F)(F)F)O1 [EFAVIRENZ] | 0.028 µM | > 6.33 µM |  | 0.335 µM |  | 0.005 µM |  |  | 
7 | Cc1ccnc2c1NC(=O)c1cccnc1N2C1CC1 [NEVIRAPINE] | 0.15 µM | > 15 µM |  | > 15 µM |  | 5.05 µM |  |  | 
8 | Cc1cc(/C=C/C#N)cc(C)c1Oc1nc(Nc2ccc(N3CCCC(N)C3)cc2)nc2ccsc12 (stereo not given) | 0.815 µM | 3.82 µM | 5 |  | 1.58 µM |  |  |  | 
9 | Cc1cc(/C=C/C#N)cc(C)c1Oc1nc(Nc2ccc(N3CCCC(NS(C)(=O)=O)C3)cc2)nc2sccc12 (stereo not given) | 1.43 µM | 112 µM | 78 | 16.5 µM | 1.02 µM | 14 µM |  |  | 
10 | Cc1cc(/C=C/C#N)cc(C)c1Oc1nc(Nc2ccc(N3CCCC(NS(C)(=O)=O)C3)cc2)nc2ccsc12 (stereo not given) | 0.45 µM | > 217 µM | > 434 | > 217 µM | 0.775 µM | 43.4 µM |  |  | 
11 | Cc1cc(/C=C/C#N)cc(C)c1Oc1nc(Nc2ccc(N3CCCC(NS(N)(=O)=O)C3)cc2)nc2sccc12 (stereo not given) | 0.126 µM | > 218 µM | > 1730 | > 218 µM | 4.79 µM | 7.53 µM |  |  | 
12 | Cc1cc(/C=C/C#N)cc(C)c1Oc1nc(Nc2ccc(N3CCNCC3)cc2)nc2ccsc12 | 0.387 µM | 5.73 µM | 15 |  | 0.945 µM |  |  |  | 
13 | Cc1cc(/C=C/C#N)cc(C)c1Oc1nc(Nc2ccc(CN3CCNCC3)cc2)nc2sccc12 | 0.042 µM | 4.03 µM | 94 |  | 0.151 µM |  |  |  | 
14 | Cc1cc(/C=C/C#N)cc(C)c1Oc1nc(Nc2ccc(CN3CCN(S(C)(=O)=O)CC3)cc2)nc2ccsc12 | 0.391 µM | 20.7 µM | 53 | > 20.7 µM | 0.139 µM | 5.64 µM |  |  | 
15 | Cc1cc(/C=C/C#N)cc(C)c1Oc1nc(Nc2ccc(CN3CCN(S(N)(=O)=O)CC3)cc2)nc2ccsc12 | 0.007 µM | 145 µM | 19000 | 1.91 µM | 0.961 µM | 0.154 µM | 49.7 µg/mL (≈ 86.3 µM) | 73.1 µg/mL (≈ 127 µM) | 39.5 µg/mL (≈ 68.6 µM)
16 | Cc1cc(/C=C/C#N)cc(C)c1Oc1nc(Nc2ccc(N3CCNCC3)cc2)nc2sccc12 | 0.584 µM | 4.74 µM | 8 |  | 0.849 µM |  |  |  | 
17 | Cc1cc(C#N)cc(C)c1Oc1nc(Nc2ccc(C#N)cc2)nc(N)c1Br [ETRAVIRINE] |  | > 4.59 µM |  | 0.06 µM |  | 0.015 µM | < 1 µg/mL |  | < 1 µg/mL
18 | Cc1cc(/C=C/C#N)cc(C)c1Oc1nc(Nc2ccc(CN3CCN(S(N)(=O)=O)CC3)cc2)nc2sccc12 | 0.008 µM | > 218 µM | > 26900 | 1.38 µM | 0.299 µM | 0.045 µM | 49.3 µg/mL (≈ 85.6 µM) | 64.9 µg/mL (≈ 113 µM) | 38.9 µg/mL (≈ 67.6 µM)
19 | Cc1cc(/C=C/C#N)cc(C)c1Oc1nc(Nc2ccc(N3CCCC(NS(N)(=O)=O)C3)cc2)nc2ccsc12 (stereo not given) | 0.059 µM | > 218 µM | > 3630 | > 218 µM | 2.41 µM | 3.64 µM |  |  | 
20 | Cc1cc(/C=C/C#N)cc(C)c1Oc1nc(Nc2ccc(N3CCN(S(C)(=O)=O)CC3)cc2)nc2ccsc12 | 0.027 µM | 11.5 µM | 428 | > 11.5 µM | 0.211 µM | 4.53 µM |  |  | 
21 | Cc1cc(/C=C/C#N)cc(C)c1Oc1nc(Nc2ccc(N3CCN(S(C)(=O)=O)CC3)cc2)nc2sccc12 | 0.172 µM | > 222 µM | > 1300 | 175 µM | 0.239 µM | 42.7 µM |  |  | 
